Laboratory results reported in ChEMBL document CHEMBL1914394, “Synthesis and spectroscopic characterization of 4-butoxyethoxy-N-octadecyl-1,8-naphthalimide as a new fluorescent probe for the determination of proteins” (Bioorg Med Chem Lett, 2011).

Legend:
Albumin [1] = target: T1, Albumin (Bos taurus, UniProt P02769); experiment: Binding affinity to bovine serum albumin assessed as stem-volmer quenching constant at pH 7.4 at 308K by fluorescence spectroscopic analysis; format: ADME; conditions: cattle, isolated protein
How it was run: (§1)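 BSA intrinsic fluorescence titrated with increasing BON in HCl–Tris buffer, pH 7.4, at each of four temperatures. F0/F (without/with BON) plotted against BON concentration; the Stern–Volmer quenching constant KSV is taken from the linear fit.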

Albumin [2] = target: T1, Albumin; experiment: Binding affinity to bovine serum albumin assessed as decrease in fluorescence intensity at 1.5 x 10^-5 mol/L at pH 7.4 by fluorescence spectroscopy in presence of Cr3+ cations; format: ADME; conditions: cattle, isolated protein, pH 7.4, 15 µM
How it was run: (§2)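 Fluorescence of the BON–BSA system in HCl–Tris pH 7.4 recorded with each interfering ion or amino acid added at different concentrations. Excitation 373 nm; emission scanned 390–550 nm; intensity change noted.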

Albumin [3] = target: T1, Albumin; experiment: Binding affinity to bovine serum albumin assessed as decrease in fluorescence intensity at 1.5 x 10^-5 mol/L at pH 7.4 by fluorescence spectroscopy in presence of glycine; format: ADME; conditions: cattle, isolated protein, pH 7.4, 15 µM; how it was run: as §2
Albumin [4] = target: T1, Albumin; experiment: Binding affinity to bovine serum albumin assessed as quenching constant at pH 7.4 at 308K by fluorescence spectroscopic analysis; format: ADME; conditions: cattle, isolated protein
How it was run: (§3)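 Quenching series of BSA with rising BON levels in HCl–Tris pH 7.4, run at four temperatures. KSV comes from the F0/F versus [BON] Stern–Volmer plot. The bimolecular quenching rate constant is calculated as Kq = KSV/τ0, with a biopolymer fluorescence lifetime τ0 of 10^-8 s.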

Albumin [5] = target: T1, Albumin; experiment: Binding affinity to bovine serum albumin assessed as quenching constant at pH 7.4 at 303K by fluorescence spectroscopic analysis; format: ADME; conditions: cattle, isolated protein; how it was run: as §3
Albumin [6] = target: T1, Albumin; experiment: Binding affinity to bovine serum albumin assessed as decrease in fluorescence intensity at 1.5 x 10^-5 mol/L at pH 7.4 by fluorescence spectroscopy in presence of Fe3+ cations; format: ADME; conditions: cattle, isolated protein, pH 7.4, 15 µM; how it was run: as §2
Albumin [7] = target: T1, Albumin; experiment: Binding affinity to bovine serum albumin assessed as decrease in fluorescence intensity at 10^-5 mol/L at pH 7.4 at 298K by fluorescence spectroscopy in presence of warfarin; format: ADME; design: scale not given: the % may be the effect or the level left; conditions: cattle, isolated protein, pH 7.4, 10 µM
How it was run: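 Site-marker displacement by fluorescence titration: BON and BSA held at a 10:1 molar ratio, then warfarin added stepwise to the mixture. Excitation 280 nm; emission recorded 290–400 nm.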

Albumin [8] = target: T1, Albumin; experiment: Binding affinity to bovine serum albumin assessed as decrease in fluorescence intensity peak1 at 1.71 x 10^-5 mol/L at pH 7.4 at 293K by three-dimensional fluorescence spectroscopy analysis; format: ADME; design: scale not given: the % may be the effect or the level left; conditions: cattle, isolated protein, pH 7.4, 17.1 µM
Albumin [9] = target: T1, Albumin; experiment: Binding affinity to bovine serum albumin assessed as quenching constant at pH 7.4 at 298K by fluorescence spectroscopic analysis; format: ADME; conditions: cattle, isolated protein; how it was run: as §3
Albumin [10] = target: T1, Albumin; experiment: Binding affinity to bovine serum albumin assessed as decrease in fluorescence intensity at 1.5 x 10^-5 mol/L at pH 7.4 by fluorescence spectroscopy in presence of Zn2+ cations; format: ADME; conditions: cattle, isolated protein, pH 7.4, 15 µM; how it was run: as §2
Albumin [11] = target: T1, Albumin; experiment: Binding affinity to bovine serum albumin assessed as decrease in fluorescence intensity at 1.5 x 10^-5 mol/L at pH 7.4 by fluorescence spectroscopy in presence of SO42+ anions; format: ADME; conditions: cattle, isolated protein, pH 7.4, 15 µM; how it was run: as §2
Albumin [12] = target: T1, Albumin; experiment: Binding affinity to bovine serum albumin assessed as binding constant at pH 7.4 at 293K by fluorescence spectroscopic analysis; format: ADME; conditions: cattle, isolated protein
How it was run: (§4)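 BSA fluorescence quenched by BON in HCl–Tris, pH 7.4, at four temperatures. Binding constants come from fitting the quenching data to the modified Stern–Volmer equation.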

Albumin [13] = target: T1, Albumin; experiment: Binding affinity to bovine serum albumin assessed as decrease in fluorescence intensity at 1.5 x 10^-5 mol/L at pH 7.4 by fluorescence spectroscopy in presence of Mg2+ cations; format: ADME; conditions: cattle, isolated protein, pH 7.4, 15 µM; how it was run: as §2
Albumin [14] = target: T1, Albumin; experiment: Binding affinity to bovine serum albumin assessed as stem-volmer quenching constant at pH 7.4 at 303K by fluorescence spectroscopic analysis; format: ADME; conditions: cattle, isolated protein; how it was run: as §1
Albumin [15] = target: T1, Albumin; experiment: Binding affinity to bovine serum albumin assessed as decrease in fluorescence intensity at 1.5 x 10^-5 mol/L at pH 7.4 by fluorescence spectroscopy in presence of Mn2+ cations; format: ADME; conditions: cattle, isolated protein, pH 7.4, 15 µM; how it was run: as §2
Albumin [16] = target: T1, Albumin; experiment: Binding affinity to bovine serum albumin assessed as stem-volmer quenching constant at pH 7.4 at 298K by fluorescence spectroscopic analysis; format: ADME; conditions: cattle, isolated protein; how it was run: as §1
Albumin [17] = target: T1, Albumin; experiment: Binding affinity to bovine serum albumin assessed as decrease in fluorescence intensity peak2 at 1.71 x 10^-5 mol/L at pH 7.4 at 293K by three-dimensional fluorescence spectroscopy analysis; format: ADME; design: scale not given: the % may be the effect or the level left; conditions: cattle, isolated protein, pH 7.4, 17.1 µM
Albumin [18] = target: T1, Albumin; experiment: Binding affinity to bovine serum albumin assessed as decrease in fluorescence intensity at 1.5 x 10^-5 mol/L at pH 7.4 by fluorescence spectroscopy in presence of Na+ cations; format: ADME; conditions: cattle, isolated protein, pH 7.4, 15 µM; how it was run: as §2
Albumin [19] = target: T1, Albumin; experiment: Binding affinity to bovine serum albumin assessed as decrease in fluorescence intensity at 1.5 x 10^-5 mol/L at pH 7.4 by fluorescence spectroscopy in presence of Mo6+ cations; format: ADME; conditions: cattle, isolated protein, pH 7.4, 15 µM; how it was run: as §2
Albumin [20] = target: T1, Albumin; experiment: Binding affinity to bovine serum albumin assessed as decrease in fluorescence intensity at 1.5 x 10^-5 mol/L at pH 7.4 by fluorescence spectroscopy in presence of Cu2+ cations; format: ADME; conditions: cattle, isolated protein, pH 7.4, 15 µM; how it was run: as §2
Albumin [21] = target: T1, Albumin; experiment: Binding affinity to bovine serum albumin assessed as decrease in fluorescence intensity at 1.5 x 10^-5 mol/L at pH 7.4 by fluorescence spectroscopy in presence of PO42+ anions; format: ADME; conditions: cattle, isolated protein, pH 7.4, 15 µM; how it was run: as §2
Albumin [22] = target: T1, Albumin; experiment: Binding affinity to bovine serum albumin assessed as decrease in fluorescence intensity at 1.5 x 10^-5 mol/L at pH 7.4 by fluorescence spectroscopy in presence of Br- anions; format: ADME; conditions: cattle, isolated protein, pH 7.4, 15 µM; how it was run: as §2
Albumin [23] = target: T1, Albumin; experiment: Binding affinity to bovine serum albumin assessed as decrease in fluorescence intensity at 1.5 x 10^-5 mol/L at pH 7.4 by fluorescence spectroscopy in presence of Ca2+ cations; format: ADME; conditions: cattle, isolated protein, pH 7.4, 15 µM; how it was run: as §2
Albumin [24] = target: T1, Albumin; experiment: Binding affinity to bovine serum albumin assessed as decrease in fluorescence intensity at 1.5 x 10^-5 mol/L at pH 7.4 by fluorescence spectroscopy in presence of Pb2+ cations; format: ADME; conditions: cattle, isolated protein, pH 7.4, 15 µM; how it was run: as §2
Albumin [25] = target: T1, Albumin; experiment: Binding affinity to bovine serum albumin assessed as binding constant at pH 7.4 at 308K by fluorescence spectroscopic analysis; format: ADME; conditions: cattle, isolated protein; how it was run: as §4
Albumin [26] = target: T1, Albumin; experiment: Binding affinity to bovine serum albumin assessed as decrease in fluorescence intensity at 1.5 x 10^-5 mol/L at pH 7.4 by fluorescence spectroscopy in presence of tyrosine; format: ADME; conditions: cattle, isolated protein, pH 7.4, 15 µM; how it was run: as §2
Albumin [27] = target: T1, Albumin; experiment: Binding affinity to bovine serum albumin assessed as decrease in fluorescence intensity at 1.5 x 10^-5 mol/L at pH 7.4 by fluorescence spectroscopy in presence of proline; format: ADME; conditions: cattle, isolated protein, pH 7.4, 15 µM; how it was run: as §2
Albumin [28] = target: T1, Albumin; experiment: Binding affinity to bovine serum albumin assessed as decrease in fluorescence intensity at 1.5 x 10^-5 mol/L at pH 7.4 by fluorescence spectroscopy in presence of Ni2+ cations; format: ADME; conditions: cattle, isolated protein, pH 7.4, 15 µM; how it was run: as §2
Albumin [29] = target: T1, Albumin; experiment: Binding affinity to bovine serum albumin assessed as binding constant at pH 7.4 at 303K by fluorescence spectroscopic analysis; format: ADME; conditions: cattle, isolated protein; how it was run: as §4
Albumin [30] = target: T1, Albumin; experiment: Binding affinity to bovine serum albumin assessed as stem-volmer quenching constant at pH 7.4 at 293K by fluorescence spectroscopic analysis; format: ADME; conditions: cattle, isolated protein; how it was run: as §1
Albumin [31] = target: T1, Albumin; experiment: Binding affinity to bovine serum albumin assessed as decrease in fluorescence intensity at 1.5 x 10^-5 mol/L at pH 7.4 by fluorescence spectroscopy in presence of tryptophane; format: ADME; conditions: cattle, isolated protein, pH 7.4, 15 µM; how it was run: as §2
Albumin [32] = target: T1, Albumin; experiment: Binding affinity to bovine serum albumin assessed as quenching constant at pH 7.4 at 293K by fluorescence spectroscopic analysis; format: ADME; conditions: cattle, isolated protein; how it was run: as §3
Albumin [33] = target: T1, Albumin; experiment: Binding affinity to bovine serum albumin assessed as quenching constant at pH 7.4 at 293K by fluorescence spectroscopy; conditions: cattle, isolated protein
Albumin [34] = target: T1, Albumin; experiment: Binding affinity to bovine serum albumin assessed as binding constant at pH 7.4 at 298K by fluorescence spectroscopic analysis; format: ADME; conditions: cattle, isolated protein; how it was run: as §4
Albumin [35] = target: T1, Albumin; experiment: Binding affinity to bovine serum albumin assessed as decrease in fluorescence intensity at 1.5 x 10^-5 mol/L at pH 7.4 by fluorescence spectroscopy in presence of K+ cations; format: ADME; conditions: cattle, isolated protein, pH 7.4, 15 µM; how it was run: as §2
Albumin [36] = target: T1, Albumin; experiment: Binding affinity to bovine serum albumin assessed as decrease in fluorescence intensity at 1.5 x 10^-5 mol/L at pH 7.4 by fluorescence spectroscopy in presence of lysine; format: ADME; conditions: cattle, isolated protein, pH 7.4, 15 µM; how it was run: as §2
Albumin [37] = target: T1, Albumin; experiment: Binding affinity to bovine serum albumin assessed as decrease in fluorescence intensity at 1.5 x 10^-5 mol/L at pH 7.4 by fluorescence spectroscopy in presence of Cl- anions; format: ADME; conditions: cattle, isolated protein, pH 7.4, 15 µM; how it was run: as §2

T1 sequence (P02769 whole entry): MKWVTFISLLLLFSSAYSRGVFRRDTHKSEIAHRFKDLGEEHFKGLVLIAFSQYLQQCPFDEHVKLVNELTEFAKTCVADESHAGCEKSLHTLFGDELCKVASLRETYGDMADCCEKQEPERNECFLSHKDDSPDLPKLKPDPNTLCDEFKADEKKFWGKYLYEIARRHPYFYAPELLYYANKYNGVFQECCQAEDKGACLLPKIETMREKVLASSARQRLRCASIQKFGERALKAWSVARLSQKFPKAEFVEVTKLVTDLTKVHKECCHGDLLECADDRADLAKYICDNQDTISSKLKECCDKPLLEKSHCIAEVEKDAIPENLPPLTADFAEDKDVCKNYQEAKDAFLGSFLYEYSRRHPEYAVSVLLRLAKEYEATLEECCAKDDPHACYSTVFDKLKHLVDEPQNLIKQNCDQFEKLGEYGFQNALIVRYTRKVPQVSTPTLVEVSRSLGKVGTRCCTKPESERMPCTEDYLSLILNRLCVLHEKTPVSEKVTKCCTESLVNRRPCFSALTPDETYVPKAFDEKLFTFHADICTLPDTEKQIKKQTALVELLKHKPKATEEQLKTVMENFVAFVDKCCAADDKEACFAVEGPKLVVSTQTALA

CCCCCCCCCCCCCCCCCCN1C(=O)c2cccc3c(OCCOCCCC)ccc(c23)C1=O
KSV (Albumin [1]): 8.54 ×10³ L/mol | Activity (Albumin [2]): Not Active | Activity (Albumin [3]): Active | Kq (Albumin [4]): 8.54 ×10¹¹ L/mol/s | Kq (Albumin [5]): 8.76 ×10¹¹ L/mol/s | Activity (Albumin [6]): Not Active | Activity (Albumin [7]): 42% | Activity (Albumin [8]): 25.16% | Kq (Albumin [9]): 9.03 ×10¹¹ L/mol/s | Activity (Albumin [10]): Not Active | Activity (Albumin [11]): Active | Kb (Albumin [12]): 3.89 ×10³ L/mol | Activity (Albumin [13]): Not Active | KSV (Albumin [14]): 8.76 ×10³ L/mol | Activity (Albumin [15]): Not Active | KSV (Albumin [16]): 9.03 ×10³ L/mol | Activity (Albumin [17]): 37.24% | Activity (Albumin [18]): Not Active | Activity (Albumin [19]): Not Active | Activity (Albumin [20]): Not Active | Activity (Albumin [21]): Active | Activity (Albumin [22]): Active | Activity (Albumin [23]): Not Active | Activity (Albumin [24]): Not Active | Kb (Albumin [25]): 1.77 ×10³ L/mol | Activity (Albumin [26]): Active | Activity (Albumin [27]): Active | Activity (Albumin [28]): Not Active | Kb (Albumin [29]): 2.12 ×10³ L/mol | KSV (Albumin [30]): 9.4 ×10³ L/mol | Activity (Albumin [31]): Active | Kq (Albumin [32]): 9.4 ×10¹¹ L/mol/s | Activity (Albumin [33]): Active | Kb (Albumin [34]): 2.82 ×10³ L/mol | Activity (Albumin [35]): Not Active | Activity (Albumin [36]): Active | Activity (Albumin [37]): Active
